S100A4 MyoIIA = S100A4-myosin IIA interaction inhibition. P26447. S100A4/TAMRA-MyoIIA peptide fluorescence polarization. inhibition, % at 10.7 µM. 360,000 compounds, 0.14% hits. AID 652163;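 active = mean inhibition of at least 70% across replicates, with every replicate also reaching that level; inconclusive = mean inhibition reaches 70% but some replicates fall short; inactive = mean inhibition below 70%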
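Material: S100A4 monomer protein | Medium: HEPES pH 7.2 with CaCl2, KCl, NaCl, DTT, Triton | Reagent: Labelled myosin peptide probe, 5 nM | Doses: One dose per compound | Times: 5 min incubation before reading | Benchmarks: Neutral control DMSO, positive control TFP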
dFosB act = enhances mouse delta FosB homodimer DNA binding | P13346 | purified delta FosB, TAMRA-CDK5 oligo fluorescence polarization; percent of positive-control signal above neutral wells | activation, % at 25 µM | 340,000 compounds, 0.99% hits | AID 493131;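 active = mean activation above about 17%, with every replicate also reaching it, limit read from the data, passing the limit was not always enough; inconclusive = only one of the two conditions met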
Target sequence (P13346 whole entry, looked up): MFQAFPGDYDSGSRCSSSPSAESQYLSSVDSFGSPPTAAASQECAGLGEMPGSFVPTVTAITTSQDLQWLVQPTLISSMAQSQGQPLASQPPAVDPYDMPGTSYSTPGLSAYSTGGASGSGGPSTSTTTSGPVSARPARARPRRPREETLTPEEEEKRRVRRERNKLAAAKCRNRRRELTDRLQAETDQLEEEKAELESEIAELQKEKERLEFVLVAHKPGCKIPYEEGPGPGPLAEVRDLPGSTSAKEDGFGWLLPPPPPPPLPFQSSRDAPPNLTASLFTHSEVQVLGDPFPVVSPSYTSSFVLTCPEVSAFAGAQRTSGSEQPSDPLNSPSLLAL
CFTR F508del cor = CFTR F508del correction in bronchial cells; 350,000 compounds, 0.36% hits; activity (quench increase), % at 7.58 µM; CFBE cells, YFP halide quenching; stimulated with forskolin plus potentiator P3; % fluorescence drop versus neutral controls;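 active = mean added fluorescence quench of at least 8% versus neutral control, with both replicates also reaching 8%; inconclusive = only one of the mean or replicate conditions met; inactive = mean below 8% and not both replicates reaching 8%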;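 note: cells transiently co-express mutant CFTR-F508del with the halide-sensitive YFP; corrector assay measuring rescue of mutant channel to the surface after 24 h compound exposure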
FGF22 binding = shifts melting point of recombinant human FGF22; Q9HCT0; recombinant FGF22 thermal shift, SYPRO orange fluorescence; percent of sucrose octasulfate shift, DMSO zero; activity (Tm shift, normalised), % at 9.99 µM; 340,000 compounds, 1.5% hits; AID 651658;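 active = mean Tm shift, scaled 0 neutral to 100 positive control, at about 1.3% or above, every replicate too, limit read from the data; inconclusive = no clear call, values can overlap the other calls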
Target sequence (Q9HCT0 whole entry, looked up): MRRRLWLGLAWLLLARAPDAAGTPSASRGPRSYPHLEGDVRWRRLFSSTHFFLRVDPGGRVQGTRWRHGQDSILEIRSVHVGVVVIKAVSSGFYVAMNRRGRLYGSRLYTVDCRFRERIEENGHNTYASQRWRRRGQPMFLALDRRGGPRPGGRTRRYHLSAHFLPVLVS
The depositor's hits bear a star; ? = inconclusive; . = no result given; ! = not confirmed by another sample. Hits are enriched below; roughly 2.2% of the tested compounds scored in any of these assays.

SMILES	S100A4 MyoIIA	dFosB act	CFTR F508del cor	FGF22 binding
CC(C)NC(=O)Nc1ccc2c(c1)C(=O)N([C@@H](C)CO)C[C@@H](C)[C@H](CN(C)Cc1ccc(C(=O)O)cc1)OCCCC[C@H](C)O2	10	.	1	1.6*
C[C@H](CO)N1C[C@H](C)[C@@H](CN(C)Cc2ccc3c(c2)OCO3)Oc2ccc(NC(=O)CCN3CCOCC3)cc2C1=O	-17	.	2	0
C(=C1c2ccccc2-c2ccccc21)c1ccccn1	-59	-12	0	43*
COC(=O)c1sccc1NC(=O)c1cnc2cc(C)nn2c1C	-5	8	-3	43*
CC(C)NC(=O)Nc1ccc2c(c1)CC(=O)N([C@H](C)CO)C[C@@H](C)[C@@H](CN(C)C(=O)Nc1cccc3ccccc13)O2	13	.	2	0
Cc1ccccc1C(=O)Nc1ccccc1-c1nnn(CC(=O)Nc2ccc3c(c2)OCCO3)n1	.	31*	.	.
O=C(CN1C(=O)CC(c2ccccc2)Sc2ccccc21)NCC1CCCO1 (configuration not stated)	7	-1	-1	43*
COc1cc(NC(=O)CSc2ncnc3scc(-c4ccccc4)c23)c(C(=O)O)cc1OC	0	-11	-2	43*
CC1(C)CC(=O)c2cnc3c(C#N)cnn3c2C1	-6	-4	1	44*
Cc1cc(C)cc(NC(=S)NCCSc2ccc(Cl)cc2)c1	-4	-11	1	44*
Cc1cnc(NC(=O)c2ccc3c(c2)OCCO3)s1	-1	-7	9.0*	0
COc1ccc(S(=O)(=O)Nc2ccc3c(c2)C(=O)N([C@@H](C)CO)C[C@@H](C)[C@H](CN(C)Cc2ccc4c(c2)OCO4)OCCCC[C@H](C)O3)cc1	2	.	2	1.3*
C[C@H](O)C#Cc1ccc2c(c1)O[C@H](CN(C)C(=O)CC1CC1)[C@@H](C)CN([C@H](C)CO)S2(=O)=O	4	.	1	0
CC(C)[C@H](NC(N)=O)C(=O)NCCc1ccc(Cl)cc1Cl	-5	-6	-3	42
O=C(Nc1ccc(Cl)cc1Cl)N1CCN(c2ncccn2)CC1	-1	-4	0	43*
COc1ccc2c3c([nH]c2c1)[C@H](CO)N(Cc1ccccc1OC)CC31CN(C)C1	-5	.	1	0
COc1ccc(NC(=O)Cn2nnc(C(=O)NCc3ccc(C)cc3)c2N)cc1OC	1	7	1	0
CCCc1nc2ccccc2c(C(=O)OCC(=O)NCc2ccc3c(c2)OCO3)c1CC	9	-10	9.0*	0
C[C@@H]1CN([C@H](C)CO)C(=O)c2cc(NC(=O)Nc3ccc(C(F)(F)F)cc3)ccc2O[C@@H]1CN(C)C(=O)Nc1ccc(C(F)(F)F)cc1	106*	.	0	0
Cc1ccc(S(=O)(=O)Nc2ccc3c(c2)C(=O)N([C@@H](C)CO)C[C@H](C)[C@@H](CN(C)C(=O)NC2CCCCC2)OCCCC[C@@H](C)O3)cc1	10	.	-2	0
CCC(=O)Nc1cc(C(=O)O)ccc1Sc1ccc(Cl)cc1	-1	-7	-1	44*
O=C(C[C@H]1CC[C@@H](NS(=O)(=O)c2ccc(F)cc2)[C@@H](CO)O1)NCCN1CCCCC1	-2	.	-2	0
CC(C)CCNC(=O)C(=O)Nc1ccc2c(c1)N(S(=O)(=O)c1cccs1)CCC2	-2	1	12*	0
CNC[C@@H]1Oc2ccc(NC(=O)Nc3ccc(OC)cc3)cc2C(=O)N([C@H](C)CO)C[C@H]1C	-7	.	-3	1
C[C@H](CO)N1C[C@H](C)[C@@H](CN(C)S(=O)(=O)c2cn(C)cn2)Oc2ccc(NC(=O)Cn3cnnn3)cc2C1=O	6	0	-2	44*!
SMILES	S100A4 MyoIIA	dFosB act	CFTR F508del cor	FGF22 binding
Cc1nn(-c2ccccc2)c(C)c1/C=N/Nc1nc2ccccc2[nH]1	-1	27*	.	0
Cc1ccsc1/C=N/NC(=S)NCc1ccccc1	-2	11	2	0
COc1ccc2[nH]cc(CCNC(=O)Cn3cc(C)c(=O)[nH]c3=O)c2c1	1	-6	-2	43*
COc1ccc(NC(=O)Nc2ccc3c(c2)C(=O)N([C@H](C)CO)C[C@@H](C)[C@H](CN(C)Cc2ccc(C(F)(F)F)cc2)OCCCC[C@H](C)O3)cc1	3	.	14*	-1
CCNC(=O)C[C@H]1CC[C@H]2[C@@H](COC[C@@H](O)CN2C(=O)Nc2ccc(Cl)c(Cl)c2)O1	0	.	-3	0
COc1ccc(C#Cc2ccc3c(c2)[C@@H]2[C@@H](CCN2C(=O)c2cccc(F)c2)[C@@H](CO)N3)cc1	-17	.	8.7*	0
Nc1nccc(-c2cccs2)n1	2	6	-4	43*
Cc1nn(C)cc1C(C(=O)NC1CCCCC1)N(CCc1ccccc1)C(=O)c1cnccn1 (configuration not stated)	-1	-1	-2	43*
O=C(C1CCC1)N1CC2(C1)[C@H](c1ccccc1)[C@@H](CO)N2CC1CCCC1	-11	.	-3	.
CC(O)CNc1nc(N)[nH]c(=O)c1N=Nc1ccccc1 (configuration not stated)	-15	-4	11*	0
Cn1c(=O)c2c(nc(Sc3ncnn3CC(=O)NC(C)(C)C)n2C)n(C)c1=O	-2	3	.	43*
Cc1noc(C)c1NC(=O)N(C)C[C@H]1Oc2ccc(N(C)C)cc2CC(=O)N([C@H](C)CO)C[C@@H]1C	-15	.	2	0
Cc1noc(C)c1S(=O)(=O)Nc1ccc2c(c1)C(=O)N([C@@H](C)CO)C[C@@H](C)[C@H](CN(C)C(=O)NC1CCCCC1)OCCCC[C@@H](C)O2	13	.	0	0
CCOC(=O)N1CCC(NCCNC(=O)c2ccc(Cl)cc2)CC1	.	2	.	.
COCCCNC(=S)NC1CC2CCC(C1)N2Cc1ccccc1 (configuration not stated)	0	-1	0	43*
CCCC(=O)NC(=S)Nc1cccc(-c2nc3ncccc3o2)c1	7	-15	1	43*
COc1ccccc1NC(=O)N(C)C[C@H]1Oc2ncc(Br)cc2C(=O)N([C@H](C)CO)C[C@@H]1C	6	.	0	0
CN1CCc2c(sc(NC(=O)c3ccc(S(=O)(=O)N4CCCCCC4)cc3)c2C(N)=O)C1	.	54*	.	.
CCCCn1nc(NC(=O)CC)c2cc3cc(OC)ccc3nc21	-2	-8	9.6*	0
C[C@H]1CCCCO[C@@H](CN(C)Cc2ccccc2)[C@@H](C)CN([C@@H](C)CO)C(=O)c2cc(NC(=O)Nc3ccc(C(F)(F)F)cc3)ccc2O1	-5	.	3	-1
CCOc1ccc(OCc2ccc(C(=O)N/N=C(\C)c3ccccn3)cc2)cc1	1	-5	-2	43*
NNC(=O)c1ccc(COc2cccc3ccccc23)o1	-3	-3	4	0
COc1ccc(S(=O)(=O)Nc2ccc3c(c2)C(=O)N([C@H](C)CO)C[C@@H](C)[C@@H](CN(C)Cc2ccc4c(c2)OCO4)OCCCC[C@H](C)O3)cc1	-5	.	-2	0
O=C(CSc1ncnc2ccccc12)Nc1cccc(S(=O)(=O)N2CCCC2)c1	-3	-16	-2	43*
O=C(C=Cc1cccnc1)c1ccccc1	2	2	-1	0
C[C@@H]1CN([C@@H](C)CO)C(=O)c2cc(C#CC3(O)CCCC3)cnc2O[C@@H]1CN(C)C	11	.	-2	0
CC(/C=C/c1ccccc1)=N\Nc1nc(C)cc(C)n1	.	0	.	.
CC(=O)c1ccc(S(=O)(=O)Nc2ccc(Cl)c(S(=O)(=O)N3CCCC3)c2)cc1	-4	2	-3	0
COc1ccc(C2(O)CN(c3ccc(C)cc3)C3=[N+]2CCCC3)cc1 (configuration not stated)	-4	-3	-1	43*
